According to ChEMBL document CHEMBL4017537, “Discovery of a Potent and Specific M. tuberculosis Leucyl-tRNA Synthetase Inhibitor: (S)-3-(Aminomethyl)-4-chloro-7-(2-hydroxyethoxy)benzo[c][1,2]oxaborol-1(3H)-ol (GSK656)” (J Med Chem, 2017):
≈ marks a conversion by molar mass, not a printed value.

Columns and labels:
Leucine--tRNA ligase = molecular target: T1, Leucine--tRNA ligase (Mycobacterium tuberculosis (strain ATCC 25618 / H37Rv), UniProt P9WFV1); experiment: Inhibition of Mycobacterium tuberculosis H37Rv N-terminal 6His-tagged LeuRS expressed in Escherichia coli BL21(DE3) assessed as L-[14C]leucine incorporation in to Escherichia coli tRNA after 20 mins by liquid scintillation counting analysis
T1 sequence (P9WFV1 whole entry): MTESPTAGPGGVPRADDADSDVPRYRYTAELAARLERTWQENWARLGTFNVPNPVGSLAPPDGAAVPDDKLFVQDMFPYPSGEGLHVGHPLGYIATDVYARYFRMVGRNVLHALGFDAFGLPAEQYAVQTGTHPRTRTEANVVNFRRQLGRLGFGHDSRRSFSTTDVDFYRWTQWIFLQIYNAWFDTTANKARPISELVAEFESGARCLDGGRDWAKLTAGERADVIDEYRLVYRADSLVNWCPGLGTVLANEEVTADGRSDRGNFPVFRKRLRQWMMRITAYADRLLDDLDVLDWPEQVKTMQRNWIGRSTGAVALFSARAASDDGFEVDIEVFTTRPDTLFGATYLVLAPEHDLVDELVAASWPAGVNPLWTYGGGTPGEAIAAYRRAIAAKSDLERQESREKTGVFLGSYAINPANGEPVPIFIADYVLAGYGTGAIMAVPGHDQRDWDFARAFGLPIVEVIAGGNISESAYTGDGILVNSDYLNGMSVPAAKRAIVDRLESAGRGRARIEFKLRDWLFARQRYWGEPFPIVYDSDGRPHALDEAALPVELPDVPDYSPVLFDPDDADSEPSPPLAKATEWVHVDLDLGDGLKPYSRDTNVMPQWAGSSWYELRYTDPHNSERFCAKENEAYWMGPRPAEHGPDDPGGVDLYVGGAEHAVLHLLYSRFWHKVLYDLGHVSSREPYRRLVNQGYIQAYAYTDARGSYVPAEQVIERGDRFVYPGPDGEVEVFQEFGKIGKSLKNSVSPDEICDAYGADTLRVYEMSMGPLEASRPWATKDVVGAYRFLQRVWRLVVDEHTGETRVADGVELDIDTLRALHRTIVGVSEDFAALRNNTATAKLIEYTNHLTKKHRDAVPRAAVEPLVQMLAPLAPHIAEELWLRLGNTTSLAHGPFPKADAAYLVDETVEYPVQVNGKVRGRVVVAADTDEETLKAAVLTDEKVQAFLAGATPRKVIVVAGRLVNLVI
How it was run: (§1)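 N-terminal His6-tagged LeuRS expressed in E. coli BL21(DE3), codon-optimized. 50 mM HEPES-KOH pH 8.0, 30 mM MgCl2, 30 mM KCl, 13 μM L-[14C]leucine, 15 μM tRNA (E. coli total; brewer's yeast for human cytoplasmic enzyme), 0.02% BSA, 1 mM DTT, 30 °C. Inhibitor preincubated 20 min, started with 4 mM ATP, TCA-quenched after 7 min, filtered, scintillation counted; four-parameter logistic IC50.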

[1] = tested on: Mycobacterium tuberculosis; experiment: Antimicrobial activity against Mycobacterium tuberculosis H37Rv; type: functional
[2] = molecular target: T2, Leucine--tRNA ligase, cytoplasmic (Homo sapiens, UniProt Q9P2J5); experiment: Inhibition of human N-terminal 6His-tagged cytoplasmic LeuRS expressed in Escherichia coli BL21(DE3) assessed as […] after 20 mins by liquid scintillation counting analysis
T2 sequence (Q9P2J5 whole entry): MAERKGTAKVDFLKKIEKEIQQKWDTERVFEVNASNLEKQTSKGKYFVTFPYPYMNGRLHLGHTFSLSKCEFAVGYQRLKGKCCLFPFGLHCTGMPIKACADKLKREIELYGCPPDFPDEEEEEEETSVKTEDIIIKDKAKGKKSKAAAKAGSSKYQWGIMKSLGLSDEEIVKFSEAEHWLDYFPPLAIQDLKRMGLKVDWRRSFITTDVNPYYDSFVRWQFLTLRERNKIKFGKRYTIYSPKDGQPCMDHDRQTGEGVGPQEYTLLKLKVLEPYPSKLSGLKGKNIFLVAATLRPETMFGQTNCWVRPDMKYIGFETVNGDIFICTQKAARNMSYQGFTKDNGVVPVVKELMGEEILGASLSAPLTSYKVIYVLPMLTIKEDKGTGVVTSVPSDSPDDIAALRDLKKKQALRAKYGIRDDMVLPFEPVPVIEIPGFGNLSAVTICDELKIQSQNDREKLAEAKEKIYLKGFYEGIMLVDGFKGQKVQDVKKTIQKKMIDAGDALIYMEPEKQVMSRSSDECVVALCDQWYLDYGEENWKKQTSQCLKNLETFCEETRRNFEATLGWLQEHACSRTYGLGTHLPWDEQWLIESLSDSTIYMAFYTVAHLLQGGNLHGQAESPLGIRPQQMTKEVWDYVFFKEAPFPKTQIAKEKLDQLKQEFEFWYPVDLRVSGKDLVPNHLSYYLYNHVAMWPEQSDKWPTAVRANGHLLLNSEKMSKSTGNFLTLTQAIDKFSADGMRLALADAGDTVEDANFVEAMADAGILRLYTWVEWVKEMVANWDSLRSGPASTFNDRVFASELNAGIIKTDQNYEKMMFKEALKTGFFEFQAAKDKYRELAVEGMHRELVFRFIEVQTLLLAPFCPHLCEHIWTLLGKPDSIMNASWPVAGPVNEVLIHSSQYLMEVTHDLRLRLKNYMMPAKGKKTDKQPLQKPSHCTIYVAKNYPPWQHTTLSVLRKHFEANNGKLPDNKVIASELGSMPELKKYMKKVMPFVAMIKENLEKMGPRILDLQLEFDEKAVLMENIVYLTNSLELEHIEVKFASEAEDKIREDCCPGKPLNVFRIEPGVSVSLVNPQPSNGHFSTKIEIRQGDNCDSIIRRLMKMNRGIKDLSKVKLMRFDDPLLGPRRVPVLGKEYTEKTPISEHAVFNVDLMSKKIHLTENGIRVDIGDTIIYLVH

cytoplasmic LeuRS = experiment: Selectivity index, ratio of EC50 for inhibition of cytoplasmic LeuRS in HepG2 cells assessed as reduction in protein synthesis to MIC for Mycobacterium tuberculosis H37Rv; type: toxicity, cell-based; conditions: human, read-out: Selectivity Index
How it was run: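 Ratio of HepG2 protein-synthesis EC50 to MIC against M. tuberculosis H37Rv.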

[3] = molecular target: T2, Leucine--tRNA ligase, cytoplasmic; experiment: Inhibition of cytoplasmic LeuRS in human HepG2 cells assessed as reduction in protein synthesis preincubated for 48 hrs followed by L-[14C]leucine addition measured after 3 hrs by liquid scintillation counting analysis; type: cell-based
How it was run: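 HepG2 cells in DMEM/10% FCS, 3000 cells/well, exposed to compound dilutions (0.5% DMSO final) for 48 h at 37 °C. Medium then replaced with fresh medium containing 0.5 μCi L-[14C]leucine and the same compound levels for 3 h. Cells trypsinised, precipitated in ice-cold 20% TCA, filtered, washed, scintillation counted; curve-fit EC50; mean of at least duplicates.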

HepG2 = experiment: Cytotoxicity against human HepG2 cells assessed as reduction in cell viability after 48 hrs by CellTiter-Glo assay; type: cell-based; conditions: HepG2, 48 h
How it was run: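 HepG2 cells seeded at 10 000/well in EMEM with 5% FCS and 2 mM glutamine. After 24 h, ten 1:2 serial compound dilutions (0.5% DMSO final) added in duplicate for 48 h. Read-out by CellTiter-Glo luminescence per table footnote; the method text also describes resazurin fluorescence (ex 515/em 590 nm). Sigmoidal variable-slope fit.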

[4] = molecular target: T3, Leucine--tRNA ligase, mitochondrial (Homo sapiens, UniProt Q15031); experiment: Inhibition of human N-terminal 6His-tagged mitochondrial LeuRS expressed in Escherichia coli BL21(DE3) assessed as L-[14C]leucine incorporation in to Escherichia coli tRNA after 20 mins by liquid scintillation counting analysis; how it was run: as §1
T3 sequence (Q15031 whole entry): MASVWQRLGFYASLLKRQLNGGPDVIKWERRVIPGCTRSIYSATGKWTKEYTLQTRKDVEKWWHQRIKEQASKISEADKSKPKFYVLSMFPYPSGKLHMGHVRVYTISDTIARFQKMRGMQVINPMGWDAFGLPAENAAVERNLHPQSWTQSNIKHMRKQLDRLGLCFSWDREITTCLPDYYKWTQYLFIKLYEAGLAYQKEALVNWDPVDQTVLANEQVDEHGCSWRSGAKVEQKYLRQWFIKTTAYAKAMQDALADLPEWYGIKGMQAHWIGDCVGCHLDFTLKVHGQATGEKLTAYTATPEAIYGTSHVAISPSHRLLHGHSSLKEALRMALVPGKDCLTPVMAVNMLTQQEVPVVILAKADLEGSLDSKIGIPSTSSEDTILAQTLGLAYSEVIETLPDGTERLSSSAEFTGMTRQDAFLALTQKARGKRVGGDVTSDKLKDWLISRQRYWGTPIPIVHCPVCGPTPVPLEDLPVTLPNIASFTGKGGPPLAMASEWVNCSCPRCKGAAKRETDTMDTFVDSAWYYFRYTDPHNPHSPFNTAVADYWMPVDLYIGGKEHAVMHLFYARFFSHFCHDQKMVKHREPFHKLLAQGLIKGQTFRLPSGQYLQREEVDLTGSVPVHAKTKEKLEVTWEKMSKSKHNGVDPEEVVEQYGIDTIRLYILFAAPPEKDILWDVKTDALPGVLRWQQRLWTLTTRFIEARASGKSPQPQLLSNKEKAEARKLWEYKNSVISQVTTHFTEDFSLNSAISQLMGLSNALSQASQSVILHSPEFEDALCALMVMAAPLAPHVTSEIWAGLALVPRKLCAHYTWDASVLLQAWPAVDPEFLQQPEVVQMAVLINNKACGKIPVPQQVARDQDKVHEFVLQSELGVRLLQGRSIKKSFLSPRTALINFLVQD

Mus musculus [5] = experiment: Dose normalized AUC (0 to infinity) in C57BL/6 mouse at 30 mg/kg, iv administered as single dose measured up to 24 hrs by LC-MS/MS analysis; type: ADME, organism-based; conditions: in vivo
[6] = Cmax in C57BL/6 mouse at 30 mg/kg administered as single dose via oral gavage measured up to 24 hrs by LC-MS/MS analysis; type: ADME, organism-based; set-up: dose 30 mg/kg, route oral; conditions: in vivo
[7] = Tmax in C57BL/6 mouse at 30 mg/kg administered as single dose via oral gavage measured up to 24 hrs by LC-MS/MS analysis; type: ADME, organism-based; conditions: in vivo
How it was run: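 C57BL/6 female mice (18−20 g) got one oral gavage dose of 30 mg/kg in 1% methylcellulose. Peripheral whole blood was sampled from 15 min to 24 h postdose, n = 3 mice per time point, and drug concentrations were measured in blood.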

[8] = AUC (0 to 24 hrs) in C57BL/6 mouse at 30 mg/kg administered as single dose via oral gavage by LC-MS/MS analysis; type: ADME, organism-based; set-up: time < 24 hr, dose 30 mg/kg, route oral; conditions: in vivo
Mus musculus [9] = experiment: Dose normalized AUC (0 to 24 hrs) in C57BL/6 mouse at 30 mg/kg administered as single dose via oral gavage by LC-MS/MS analysis; type: ADME, organism-based; conditions: in vivo
[10] = Volume of distribution at steady state in C57BL/6 mouse at 30 mg/kg, iv administered as single dose measured up to 24 hrs by LC-MS/MS analysis; type: ADME, organism-based; conditions: in vivo, read-out: Vdss
How it was run: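 C57BL/6 female mice (18−20 g) got one intravenous dose in saline. Whole blood (15 μL) was taken by lateral tail-vein puncture from each of 3 mice at 5, 15 and 30 min and at 1, 2, 4, 8 and 24 h postdose, and drug concentrations were measured in peripheral blood.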

[11] = Oral bioavailability in C57BL/6 mouse at 30 mg/kg administered as single dose via gavage measured up to 24 hrs by LC-MS/MS analysis; type: ADME, organism-based; conditions: in vivo
[12] = Clearance in C57BL/6 mouse at 30 mg/kg, iv administered as single dose measured up to 24 hrs by LC-MS/MS analysis; type: ADME, organism-based; conditions: in vivo
[13] = Half life in C57BL/6 mouse at 30 mg/kg, iv administered as single dose measured up to 24 hrs by LC-MS/MS analysis; type: ADME, organism-based; conditions: in vivo
[14] = AUC (0 to infinity) in C57BL/6 mouse at 30 mg/kg, iv administered as single dose measured up to 24 hrs by LC-MS/MS analysis; type: ADME, organism-based; set-up: dose 30 mg/kg, time infinity, route intravenous; conditions: in vivo
[15] = tested on: Mycobacterium tuberculosis; experiment: Antimicrobial activity against Mycobacterium tuberculosis H37Rv infected in C57BL/6J mouse assessed as 2 log reduction in bacterial load in lungs administered qd for 8 consecutive days starting on day 1 post infection measured 24 hrs post last dose; type: functional

Structure (SMILES)	IC50 (Leucine--tRNA ligase) [µM]	MIC [1] [µM]	IC50 [2] [µM]	selectivity ratio (cytoplasmic LeuRS)	EC50 [3] [µM]	EC50 (HepG2) [µM]	IC50 [4] [µM]	also measured
NC[C@H]1OB(O)c2c3c(cc(Br)c21)OCCO3	0.12	0.03 (≈ 0.009 µg/mL)	118	1320	39.5	43.2		
CCOc1ccc(Cl)c2c1B(O)O[C@@H]2CN	0.056	0.1 (≈ 0.0241 µg/mL)		196	19.6	65.8	> 300	
COc1ccc(Cl)c2c1B(O)O[C@@H]2CN	0.15	0.1 (≈ 0.0227 µg/mL)	260	1050	105	327	> 300	
NC[C@H]1OB(O)c2c(OCCO)ccc(Br)c21	0.12	0.08 (≈ 0.0242 µg/mL)	118	1450	116	292	> 300	
Cl.NC[C@H]1OB(O)c2c3c(cc(Cl)c21)OCCO3	0.046	0.08	96.6	1040	82.8	69.5		AUC/dose (Mus musculus [5]): 2.54 µg·h/mL/mg/kg; Cmax [6]: 6210 ng/mL; Tmax [7]: 1 h; AUC(0-t) at 24 h [8]: 37700 ng·h/mL; AUC/dose (Mus musculus [9]): 1.26 µg·h/mL; Vd [10]: 1.5 L/kg; bioavailability [11]: 50%; clearance [12]: 6.6 mL/min/kg; half-life [13]: 2.9 h; AUC(0-inf) [14]: 76300 ng·h/mL; ED99 [15]: 70 mg/kg
NCC1OB(O)c2c(OCc3ccccc3)ccc(Br)c21 (racemic)	0.44	5 (≈ 1.74 µg/mL)						
NC[C@@H]1OB(O)c2c(OCCO)ccc(Cl)c21	10	5 (≈ 1.29 µg/mL)						
NC[C@H]1OB(O)c2c(OCCCO)ccc(Br)c21	0.16	0.3 (≈ 0.0948 µg/mL)						
CCCCOc1ccc(Br)c2c1B(O)O[C@@H]2CN	0.2	0.45 (≈ 0.141 µg/mL)						
NCC1OB(O)c2cc(OCCCO)cc(Br)c21 (racemic)	0.37	> 5						
